This data set has as its system U87MG human glioma xenografts. The data set can be described thus: Biodistribution in athymic nude mice bearing U87MG glioma xenografts. The format is in vivo. To be noted: 1 h p.i. In a few lines:
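Female athymic nu/nu mice (4–5 weeks at purchase) received 5 × 10^6 U87MG cells in the shoulder flank and were used 4 weeks later (tumor 0.1–0.5 g, mice 20–25 g). Each got ~0.1 MBq HPLC-purified 99mTc radiotracer in saline by tail vein. Killed by pentobarbital overdose at 60 min p.i.; blood by heart puncture; organs washed, weighed, γ-counted; %ID/g; n = 4–6.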

[1] abbreviates: tail-vein injection, without RGD2.

Consider “[^99mTc(HYNIC-3P-RGD2)(tricine)(TPPTS)] [Compound 5]”, for which the Tumor/Blood is 15.36 ± 1.01, the Tumor/Liver is 2.55 ± 0.36, the Tumor/Lung is on record as 1.71 ± 0.05 and the Tumor/Muscle was found to be 6.58 ± 1.58. Under “tail-vein injection”, the Blood uptake came out at 0.47 ± 0.06 %ID/g, the Brain uptake was 0.17 ± 0.03 %ID/g, the Eyes uptake stood at 1.40 ± 0.13 %ID/g and the Heart uptake turned out to be 1.67 ± 0.15 %ID/g. Where the note is “tail-vein injection”, this substance displayed a Kidneys uptake of 12.28 ± 1.09 %ID/g, a Liver uptake of 2.92 ± 0.77 %ID/g, a Lungs uptake of 4.25 ± 0.63 %ID/g and a Muscle uptake of 1.12 ± 0.15 %ID/g. The same substance came in with a Spleen uptake (tail-vein injection) of 3.11 ± 0.18 %ID/g. Besides, under setting [1], the Intestine uptake is 9.45 ± 1.31 %ID/g and the Tumor uptake worked out at 7.24 ± 0.95 %ID/g.

Values taken from article PMC3667555 (Bioconjugate chemistry, 2013).
